Bioassay records as filed in PubChem BioAssay.
Compounds with a hit are over-represented: about 3% of the library has one in this group of screens.
T cruzi inh: T. cruzi replication inhibition; T. cruzi beta-gal in NIH3T3, luminescence, 90 h; inhibition, % (no concentration beside the values); hit rate 1.4% among 300,000; AID 1885;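 active = mean inhibition across valid replicates above about 55%, limit read from the data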;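 note: signal also drops with host cell toxicity which is not excluded here; 0% = plate median of DMSO wells and 100% = zero luminescence signal; higher percent means less beta-gal luminescence so fewer parasites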
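compound dosing = single 50 nL compound addition per well in DMSO | material = NIH/3T3 host cells with β-galactosidase reporter T. cruzi | input = 5,000 host fibroblasts per well | timing = ≥90 h infection period, 3 h prior cell attachment | read-out basis = percent inhibition of parasite-derived β-gal signal | detection = GalScreen β-gal luminescence, detergent lysis, 60 min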
PfHsp90 set2: inhibits growth of yeast expressing Plasmodium falciparum Hsp90; S. cerevisiae expressing PfHsp90, BacTiter-Glo ATP, 48 h; yeast lacking PDR1 and PDR3 efflux regulators; inhibition, % at 9.4 µM; hit rate 0.32% among 310,000;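 active = every replicate shows inhibition above about 80%, whatever the replicate mean, limit read from the data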;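 note: 0% = DMSO neutral controls and 100% = 20 µM radicicol positive controls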
PvdQ acylase: blocks Pseudomonas aeruginosa PvdQ acylase activity; hit rate 0.063% among 340,000; purified PvdQ acylase, fluorescence plate reader; inhibition, % at 10 µM; AID 488965; in the data active = inhibition above about 30%, passing the limit was not always enough;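 note: 0% = vehicle neutral wells and 100% = reference inhibitor wells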
CaV13 ICDI inh: Primary screen for inhibitors of IQ motif and Ca2+-dependent inactivation inhibitor domain binding in CACNA1D, Förster resonance energy transfer in living cells, …; HEK cells, CFP/YFP FRET ICDI-IQ, plate reader, 10 min; percent FRET-ratio fall versus neutral wells; inhibition, % at 12.3 µM; hit rate 0.098% among 340,000; AID 743397;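 active = mean replicate inhibition of at least 30% and at least 1% of replicates passing that level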;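 note: 0% = median of the neutral control wells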
N-glyco inh: blocks N-linked glycosylation in D54 reporter cells | reporter increase, % at 12.5 µM | D54 ERlucT glycosylation luciferase reporter, 24 h; percent of 100 nM tunicamycin response | hit rate 0.23% among 360,000;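 active = mean luciferase reporter signal, scaled so untreated is 0 and the glycosylation-blocking control 100, at or above a set limit in every replicate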;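 note: luciferase carries N-glycosylation sites so blocking glycosylation raises the light; 0% = median of neutral control wells and 100% = median of 100 nM tunicamycin wells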
HSF1 activator: increases HSF-1 driven luciferase reporter signal. NIH3T3-HGL HSF-1 luciferase reporter, MG132, 8 h; 100% = twice DMSO control signal. activation, % at 9 µM. hit rate 1.7% among 300,000;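 active = mean replicate activation of at least 50% with a set share of replicates each reaching 50%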;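 note: 0% = median of the neutral control wells and 100% = twice that signal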
* = called active by the depositor; · = no result given.

SMILES	T cruzi inh	PfHsp90 set2	PvdQ acylase	CaV13 ICDI inh	N-glyco inh	HSF1 activator
Cc1ccccc1-n1c(O)c(C=Nc2ccc(N(C)C)cc2)c(=O)[nH]c1=O	38	9	-6	-6	9	64*
COc1cc(OC)c(OC)cc1CNCCc1cccc(F)c1	35	-30	-10	-19	0	1
O=C1NC(=S)NC(=O)C1=Cc1ccc(Br)s1	-24	123*	-16	-2	8	4
NCCc1nc2ccccc2s1	-14	-32	-14	-8	-2	-9
Fc1cccc(F)c1CN1CCN(c2ccc(Cl)cc2)CC1	2	17	-9	-4	-2	60*
C=CCn1c(O)c(C(CC)=Nc2ccc3c(c2)CCC3)c(=O)[nH]c1=O	5	12	-11	-4	0	74*
c1ccc2oc(-c3ccc4c(c3)CNCc3cnnn3-4)cc2c1	·	·	·	-6	0	·
CC1CN=C(Nc2ccc(N(C)C)cc2)S1 (centres undefined)	25	-3	-19	-5	0	33
Cc1ccsc1C(=O)C1CCCN(Cc2ccccc2O)C1 (centres undefined)	9	-14	-2	-3	-1	58*
Cc1ccc(-n2c(=O)[nH]c3ccccc3c2=O)cc1[N+](=O)[O-]	·	·	·	·	-3	·
COc1cccc(N=Nc2c(O)[nH]c(=S)[nH]c2=O)c1	-50	6	8	-16	8	103*
Cc1ccsc1C(=O)C1CCCN(Cc2cnn(C(C)C)c2)C1 (centres undefined)	66*	14	-1	-18	0	12
COc1ccc2[nH]c(C)c(CCNCc3cc(OC)c(OC)c(OC)c3)c2c1	11	·	-7	-285	2	3
CCCCn1c(O)c(C(C)=NCCCN(CC)CC)c(=O)[nH]c1=O	58*	·	-8	-6	-2	18
CCCCNC(=S)N1CCn2cccc2C1c1cccnc1 (centres undefined)	65*	-6	-12	3	3	2
COc1ccc(N=Cc2c(O)n(Cc3ccccc3)c(=S)[nH]c2=O)c(OC)c1	7	-1	8	-1	4	117*
COC(=O)C1=C(c2ccc(OC(F)(F)F)cc2)C[C@@H]2CC[C@H]1N2C(=O)N1CCc2cc(OC)c(OC)cc2C1	·	·	·	-6	·	·
COc1ccc(OC)c(N=Cc2c(O)n(Cc3ccccc3)c(=S)[nH]c2=O)c1	-3	0	0	-7	-2	4
c1ccc(CCN2CCC3CCNC3C2)cc1 (centres undefined)	·	·	·	-10	·	·
O=C1Nc2ccccc2/C1=C/c1cnc[nH]1	39	·	-13	-8	18	66*
COC(=O)C1=C(c2ccc(OC)c(OC)c2)C[C@@H]2CC[C@H]1N2C(=O)NCCCOC(C)C	·	-3	-4	-5	1	·
COc1ccccc1CN1CCN(Cc2ccc(Cl)cc2)CC1	58*	-5	-2	5	1	-1
C[C@H]1CNCCN1c1ccc(N2CC[C@H](O)C2)c(C#N)c1	·	·	·	-8	·	·
C[C@H]1CN([C@@H](C)CO)C(=O)CCCn2cc(nn2)CO[C@@H]1CN(C)C(=O)Oc1cccc2ccccc12	·	·	·	-5	·	·
c1ccc2sc(C3CCNCC3)nc2c1	64*	-2	-16	-21	-2	24
SMILES	T cruzi inh	PfHsp90 set2	PvdQ acylase	CaV13 ICDI inh	N-glyco inh	HSF1 activator
COc1ccc(-c2ccc3c(c2)CN(c2cccc(Cl)c2)Cc2cnnn2-3)cc1	·	·	·	-5	0	·
Fc1ccc(CN2CCN(c3ccc(Cl)cc3)CC2)cc1	-4	4	-3	0	-1	-19
Cc1ccc(Cn2cc(C=O)c(-c3ccc(F)cc3)n2)cc1	0	-5	3	-13	-1	57*
C=CCNC(=S)N1Cc2cc(Br)ccc2-n2nncc2C1	·	·	·	-6	3	·
CCC(C)c1cnc(CC(C)C)c(=O)n1O (centres undefined)	·	·	·	·	0	·
Cc1ccc(-c2nn(Cc3ccccc3)cc2C=O)cc1C	17	-58	-9	-5	-1	70*
O=C(CSC1c2ccccc2-c2ccccc21)N/N=C/c1ccccc1O	60*	-41	-1	-7	-4	10
Clc1ccc(CCC(Cn2ccnc2)Sc2c(Cl)cccc2Cl)cc1 (centres undefined)	·	88*	3	-5	-8	·
O=c1[nH]c2ccccc2n1C1CCN(Cc2ccc(-c3[nH]c4cc5ncnc5cc4nc3-c3ccccc3)cc2)CC1	·	·	·	-4	·	·
C/C=C(\C)C(=O)N[C@@H](c1ccccc1)[C@@H](O)C(=O)O[C@H]1C[C@@]2(O)[C@@H](OC(=O)c3ccccc3)C3[C@](C)(C(=O)[C@H](OC(C)=O)C(=C1C)C2(C)C)[C@H](O)C[C@H]1OC[C@@]31OC(C)=O (some centres undefined)	56*	19	-22	·	4	-6
CCC1C(c2cc(OC)c(OC)c(OC)c2)c2cc3c(cc2OC1N1CCCC1)OCO3 (centres undefined)	·	0	-15	-6	17	25
Cc1cc(Br)cn2c(CC(=O)N3CCCCC3)c(-c3ccc(F)cc3)nc12	·	·	·	-5	·	·
CCCCCCCCCCCCCCCC[N+](C)(C)C	47	109*	0	-5	-17	-5
O=C(NCC1=C(c2ccc3ccccc3c2)C[C@@H]2CC[C@H]1N2Cc1ccco1)c1ccc([N+](=O)[O-])cc1	·	·	·	-9	-6	·
Cc1ccsc1C(=O)C1CCCN(Cc2cnc(N(C)C)s2)C1 (centres undefined)	59*	·	·	·	·	·
COC(=O)c1c(C)n(Cc2ccc3c(c2)OCO3)c2ccc(O)cc12	10	-5	-8	-8	-7	21
O=C(Nc1ccc(F)cc1)N1Cc2ccccc2-n2nncc2C1	·	·	·	·	1	·
